Experimental data published in ChEMBL document CHEMBL4354820, “Optimizing Targeted Inhibitors of P-Glycoprotein Using Computational and Structure-Guided Approaches” (J Med Chem, 2019).

Key:
[1] = target: T1, ATP-dependent translocase ABCB1 (Homo sapiens, UniProt P08183); test: Reversal of P-gp mediated multidrug resistance in human DU145-TxR cells overexpressing P-gp assessed as potentiation of paclitaxel-induced cytotoxicity by measuring fold reduction paclitaxel IC50 at 7 uM after 48 hrs by MTT assay relative to parent compound; type: cell-based
T1 sequence (P08183 whole entry): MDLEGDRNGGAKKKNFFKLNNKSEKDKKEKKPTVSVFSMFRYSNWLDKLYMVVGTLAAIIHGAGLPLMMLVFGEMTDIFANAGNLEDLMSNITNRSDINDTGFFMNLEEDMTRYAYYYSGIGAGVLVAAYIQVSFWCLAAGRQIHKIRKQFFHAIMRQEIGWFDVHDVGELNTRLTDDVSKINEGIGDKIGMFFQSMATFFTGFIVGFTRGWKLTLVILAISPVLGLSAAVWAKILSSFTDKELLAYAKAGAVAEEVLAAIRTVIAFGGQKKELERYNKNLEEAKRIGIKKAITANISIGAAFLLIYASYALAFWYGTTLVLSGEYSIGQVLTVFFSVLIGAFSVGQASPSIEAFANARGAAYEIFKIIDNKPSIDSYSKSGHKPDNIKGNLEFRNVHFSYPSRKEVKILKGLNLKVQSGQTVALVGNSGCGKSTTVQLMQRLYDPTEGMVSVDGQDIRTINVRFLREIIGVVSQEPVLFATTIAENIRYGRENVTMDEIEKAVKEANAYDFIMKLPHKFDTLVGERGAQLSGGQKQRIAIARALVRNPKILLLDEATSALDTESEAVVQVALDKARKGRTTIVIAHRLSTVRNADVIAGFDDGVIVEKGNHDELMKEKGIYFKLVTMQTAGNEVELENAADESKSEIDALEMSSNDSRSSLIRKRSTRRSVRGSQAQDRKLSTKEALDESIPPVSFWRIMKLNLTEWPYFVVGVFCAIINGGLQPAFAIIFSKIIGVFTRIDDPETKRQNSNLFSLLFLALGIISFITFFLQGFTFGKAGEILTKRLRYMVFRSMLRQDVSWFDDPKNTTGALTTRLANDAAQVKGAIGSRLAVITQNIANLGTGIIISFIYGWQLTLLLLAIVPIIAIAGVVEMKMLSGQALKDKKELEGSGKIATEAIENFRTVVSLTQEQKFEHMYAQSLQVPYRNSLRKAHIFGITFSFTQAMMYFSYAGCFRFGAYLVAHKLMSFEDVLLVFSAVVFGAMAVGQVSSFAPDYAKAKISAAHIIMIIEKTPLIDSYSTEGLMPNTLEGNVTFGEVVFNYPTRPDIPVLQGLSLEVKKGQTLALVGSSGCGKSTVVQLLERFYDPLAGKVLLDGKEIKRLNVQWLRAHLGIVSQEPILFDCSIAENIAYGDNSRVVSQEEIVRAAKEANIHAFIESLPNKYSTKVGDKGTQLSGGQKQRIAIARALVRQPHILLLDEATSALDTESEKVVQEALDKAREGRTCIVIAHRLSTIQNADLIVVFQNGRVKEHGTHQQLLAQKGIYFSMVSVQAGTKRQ
Summary of the method: (§1)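 DU145TXR cells seeded at 3000 per well, 24 h later treated 48 h with paclitaxel alone or with 3, 5, 7 or 10 μM inhibitor in complete medium (DMSO vehicle). MTT 4 h, formazan dissolved in DMSO, A570 read, background subtracted, viability relative to DMSO. IC50 by four-parameter nonlinear fit; eight replicates, at least two experiments. Fold values compare paclitaxel alone or with parent inhibitor.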

[2] = target: T1, ATP-dependent translocase ABCB1; test: Reversal of P-gp mediated multidrug resistance in human DU145-TxR cells overexpressing P-gp assessed as potentiation of paclitaxel-induced cytotoxicity by measuring fold reduction paclitaxel IC50 at 5 uM after 48 hrs by MTT assay relative to parent compound; type: cell-based; summary of the method: as §1
[3] = target: T1, ATP-dependent translocase ABCB1; test: Inhibition of P-gp overexpressed in human DU145-TxR cells assessed as decrease in intracellular compound accumulation after 2.5 hrs in absence of tariquidar by LC-MS/MS analysis; type: cell-based
Summary of the method: (§2)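 P-gp-overexpressing DU145TXR cells exposed to test compounds with or without tariquidar. Intracellular compound measured by LC–MS/MS, with daunorubicin as a transported-substrate control. Ratio is accumulation with tariquidar divided by accumulation without.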

[4] = target: T1, ATP-dependent translocase ABCB1; test: Reversal of P-gp mediated multidrug resistance in human DU145-TxR cells overexpressing P-gp assessed as potentiation of paclitaxel-induced cytotoxicity by measuring fold reduction paclitaxel IC50 at 10 uM after 48 hrs by MTT assay relative to paclitaxel alone; type: cell-based; summary of the method: as §1
[5] = test system: P-glycoprotein 1 Abcb1a (Mus musculus); test: Inhibition of 2',3'-(2,2,5,5,-tetramethyl-3-pyrroline-l-oxyl-3-carboxylic acid ester)ATP interaction with mouse MDR3 P-gp expressed in Escherichia coli BL21 (DE3) assessed as reduction in ATP binding from 2 to 1 of nucleotide to mol of protein by ESR analysis (reference value: 1.8 +/- 0.1)
[6] = target: T1, ATP-dependent translocase ABCB1; test: Inhibition of P-gp overexpressed in human DU145-TxR cells assessed as increase in intracellular compound accumulation after 2.5 hrs in presence of tariquidar by LC-MS/MS analysis; type: cell-based; summary of the method: as §2
[7] = target: P-glycoprotein 1 Abcb1a (Mus musculus); test: Inhibition of spin-labelled adenine nucleotide interaction with mouse MDR3 P-gp expressed in Escherichia coli BL21 (DE3) assessed as apparent dissociation constant by ESR analysis (reference value: 36.5 +/- 3.6 uM)
[8] = target: T1, ATP-dependent translocase ABCB1; test: Reversal of P-gp mediated multidrug resistance in human DU145-TxR cells overexpressing P-gp assessed as potentiation of paclitaxel-induced cytotoxicity by measuring fold reduction paclitaxel IC50 at 7 uM after 48 hrs by MTT assay relative to paclitaxel alone; type: cell-based; summary of the method: as §1
[9] = target: T1, ATP-dependent translocase ABCB1; test: Reversal of P-gp mediated multidrug resistance in human DU145-TxR cells overexpressing P-gp assessed as potentiation of paclitaxel-induced cytotoxicity by measuring fold reduction paclitaxel IC50 at 3 uM after 48 hrs by MTT assay relative to parent compound; type: cell-based; summary of the method: as §1
[10] = target: T2, P-glycoprotein (ABCB1, MDR1) ATPase (Homo sapiens, UniProt P08183); test: Basal ATPase hydrolysis in recombinant human MDR1 expressed in Pichia pastoris measured after 30 mins in presence of NADH by coupled enzyme assay (reference value: 100 +/- 5 %); set-up: scale not given: the % may be the effect or the level left; settings: recombinant human MDR1 (P-gp) expressed in Pichia pastoris
T2 sequence (P08183 whole entry): as above

[11] = target: T1, ATP-dependent translocase ABCB1; test: Reversal of P-gp mediated multidrug resistance in human DU145-TxR cells overexpressing P-gp assessed as potentiation of paclitaxel-induced cytotoxicity by measuring fold reduction paclitaxel IC50 at 10 uM after 48 hrs by MTT assay relative to parent compound; type: cell-based; summary of the method: as §1
[12] = target: T3, P-glycoprotein (ABCB1, mouse MDR3) ATPase (Mus musculus, UniProt P21447); test: Stimulation of basal ATPase hydrolysis in recombinant mouse MDR3 expressed in Pichia pastoris measured after 30 mins in presence of NADH by coupled enzyme assay (reference value: 100 +/- 7 %); set-up: scale not given: the % may be the effect or the level left; settings: recombinant mouse MDR3 (P-gp) expressed in Pichia pastoris, read-out: Activity
T3 sequence (P21447 whole entry): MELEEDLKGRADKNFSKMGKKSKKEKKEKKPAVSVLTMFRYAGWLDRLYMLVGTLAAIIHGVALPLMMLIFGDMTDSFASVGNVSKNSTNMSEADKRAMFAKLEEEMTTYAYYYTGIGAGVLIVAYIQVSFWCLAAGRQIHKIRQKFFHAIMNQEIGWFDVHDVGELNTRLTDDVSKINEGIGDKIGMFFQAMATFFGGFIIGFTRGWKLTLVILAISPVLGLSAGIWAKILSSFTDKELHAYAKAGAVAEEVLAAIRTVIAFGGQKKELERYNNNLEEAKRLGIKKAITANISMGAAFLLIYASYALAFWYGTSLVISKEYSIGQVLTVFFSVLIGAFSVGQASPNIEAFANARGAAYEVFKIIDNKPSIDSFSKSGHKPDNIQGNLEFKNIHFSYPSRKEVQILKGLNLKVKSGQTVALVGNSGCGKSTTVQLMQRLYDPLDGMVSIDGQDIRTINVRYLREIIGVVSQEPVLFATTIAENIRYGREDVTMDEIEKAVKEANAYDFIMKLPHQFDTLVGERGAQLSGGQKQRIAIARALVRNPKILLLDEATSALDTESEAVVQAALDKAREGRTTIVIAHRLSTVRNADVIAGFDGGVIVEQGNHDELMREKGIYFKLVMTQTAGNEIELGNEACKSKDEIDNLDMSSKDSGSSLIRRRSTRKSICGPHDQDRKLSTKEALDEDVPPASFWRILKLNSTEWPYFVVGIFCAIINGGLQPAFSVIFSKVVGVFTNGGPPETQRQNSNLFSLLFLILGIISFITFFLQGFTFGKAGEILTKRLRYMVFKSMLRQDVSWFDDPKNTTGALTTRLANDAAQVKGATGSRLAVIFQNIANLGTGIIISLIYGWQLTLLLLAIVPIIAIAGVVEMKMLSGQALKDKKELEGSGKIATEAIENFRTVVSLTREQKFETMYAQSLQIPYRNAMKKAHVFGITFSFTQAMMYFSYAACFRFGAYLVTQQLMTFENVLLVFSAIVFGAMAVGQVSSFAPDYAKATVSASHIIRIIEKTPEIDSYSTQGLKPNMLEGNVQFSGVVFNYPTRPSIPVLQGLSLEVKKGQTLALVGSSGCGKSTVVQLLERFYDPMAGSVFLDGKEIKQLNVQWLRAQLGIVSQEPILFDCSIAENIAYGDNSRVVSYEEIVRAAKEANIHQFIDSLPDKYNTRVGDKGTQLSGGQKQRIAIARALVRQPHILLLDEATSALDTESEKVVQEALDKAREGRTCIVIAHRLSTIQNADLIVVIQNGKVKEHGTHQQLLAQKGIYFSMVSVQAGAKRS

[13] = target: T2, P-glycoprotein (ABCB1, MDR1) ATPase; test: Inhibition of verampil-stimulated ATPase hydrolysis in recombinant human MDR1 expressed in Pichia pastoris measured after 30 mins in presence of NADH by coupled enzyme assay (reference value: 100 +/- 6 %); set-up: scale not given: the % may be the effect or the level left; settings: recombinant human MDR1 (P-gp) expressed in Pichia pastoris
[14] = target: T1, ATP-dependent translocase ABCB1; test: Reversal of P-gp mediated multidrug resistance in human DU145-TxR cells overexpressing P-gp assessed as potentiation of paclitaxel-induced cytotoxicity by measuring fold reduction paclitaxel IC50 at 5 uM after 48 hrs by MTT assay relative to paclitaxel alone; type: cell-based; summary of the method: as §1
[15] = target: T1, ATP-dependent translocase ABCB1; test: Inhibition of P-gp overexpressed in human DU145-TxR cells assessed as increase in cellular accumulation of calcein AM at 2 uM preincubated for 6 hrs followed by calcein AM addition by fluorescence imaging analysis; type: cell-based
Summary of the method: (§3)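 Confluent DU145TXR monolayers in phenol red-free RPMI 1640 given 2 μM inhibitor (DMSO vehicle) and 1 μg mL−1 calcein AM, either added together or after a 6 h inhibitor-only preincubation at 37 °C. Calcein fluorescence (ex 485 / em 535 nm) read over 60 min at 20 min intervals. Six replicates, at least two independent experiments.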

[16] = target: T1, ATP-dependent translocase ABCB1; test: Ratio of inhibition of P-gp overexpressed in human DU145-TxR cells assessed as increase in intracellular compound accumulation after 2.5 hrs in presence of tariquidar by LC-MS/MS analysis to Inhibition of P-gp overexpressed in human DU145-TxR cells assessed as decrease in intracellular compound accumulation after 2.5 hrs in absence of tariquidar by LC-MS/MS analysis; type: cell-based; summary of the method: as §2
[17] = target: T1, ATP-dependent translocase ABCB1; test: Inhibition of P-gp overexpressed in human DU145-TxR cells assessed as increase in cellular accumulation of calcein AM at 2 uM pretreated followed by calcein AM addition by fluorescence imaging analysis; type: cell-based; summary of the method: as §3
[18] = target: T1, ATP-dependent translocase ABCB1; test: Reversal of P-gp mediated multidrug resistance in human DU145-TxR cells overexpressing P-gp assessed as potentiation of paclitaxel-induced cytotoxicity by measuring fold reduction paclitaxel IC50 at 3 uM after 48 hrs by MTT assay relative to paclitaxel alone; type: cell-based; summary of the method: as §1
[19] = target: T3, P-glycoprotein (ABCB1, mouse MDR3) ATPase; test: Stimulation of verampil-mediated ATPase hydrolysis in recombinant mouse MDR3 expressed in Pichia pastoris measured after 30 mins in presence of NADH by coupled enzyme assay (reference value: 100 +/- 8 %); set-up: scale not given: the % may be the effect or the level left; settings: recombinant mouse MDR3 (P-gp) expressed in Pichia pastoris, read-out: Activity
[20] = target: T3, P-glycoprotein (ABCB1, mouse MDR3) ATPase; test: Basal ATPase hydrolysis in recombinant mouse MDR3 expressed in Pichia pastoris measured after 30 mins in presence of NADH by coupled enzyme assay (reference value: 100 +/- 7 %); set-up: scale not given: the % may be the effect or the level left; settings: recombinant mouse MDR3 (P-gp) expressed in Pichia pastoris
[21] = target: T3, P-glycoprotein (ABCB1, mouse MDR3) ATPase; test: Inhibition of verampil-stimulated ATPase hydrolysis in recombinant mouse MDR3 expressed in Pichia pastoris measured after 30 mins in presence of NADH by coupled enzyme assay (reference value: 100 +/- 8 %); set-up: scale not given: the % may be the effect or the level left; settings: recombinant mouse MDR3 (P-gp) expressed in Pichia pastoris
[22] = target: T3, P-glycoprotein (ABCB1, mouse MDR3) ATPase; test: Effect on verampil-mediated ATPase hydrolysis of recombinant mouse MDR3 expressed in Pichia pastoris measured after 30 mins in presence of NADH by coupled enzyme assay (reference value: 100 +/- 8 %); set-up: scale not given: the % may be the effect or the level left; settings: recombinant mouse MDR3 (P-gp) expressed in Pichia pastoris, read-out: Activity
[23] = target: T2, P-glycoprotein (ABCB1, MDR1) ATPase; test: Effect on basal ATPase hydrolysis of recombinant human MDR1 expressed in Pichia pastoris measured after 30 mins in presence of NADH by coupled enzyme assay (reference value: 100 +/- 5 %); set-up: scale not given: the % may be the effect or the level left; settings: recombinant human MDR1 (P-gp) expressed in Pichia pastoris, read-out: Activity

SMILES	fold change (FC) [1]	fold change (FC) [2]	inhibition (INH) [3]	fold change (FC) [4]	Activity [5]	inhibition (INH) [6]	Kd [7] [µM]	fold change (FC) [8]	fold change (FC) [9]	Activity at 0.5 h [10] [%]	fold change (FC) [11]	Activity at 0.5 h [12] [%]	Activity at 0.5 h [13] [%]	fold change (FC) [14]	inhibition (INH) [15]	Ratio [16]	inhibition (INH) [17]	fold change (FC) [18]	Activity at 0.5 h [19] [%]	Activity at 0.5 h [20] [%]	other results
Cc1cc(C)c(-c2cc(NC(=O)CSCC(=O)NC(c3ccccc3)c3ccccc3)n(-c3ccccc3)n2)cc1C	3.7	3.5	Not Active	193	1.6	Not Active	21.6	133	3.9	76	1.9	148	54	38	Active	1.2	Not Active	13	116	–	–
Cc1cc(C)c(-c2cc(NC(=O)CSCC(=O)NC34CC5CC(CC(C5)C3)C4)n(-c3ccccc3)n2)cc1C	2.8	1.8	Not Active	163	1.3	Not Active	22.9	101	2.7	74	1.6	–	63	19	Active	1	Not Active	9.2	–	78	Activity at 0.5 h [21]: 41%
Cc1cc(C)c(-c2cc(NC(=O)CSc3cccc(NC(=O)c4cncc(Br)c4)c3)n(-c3ccccc3)n2)cc1C	6.6	9.7	–	353	1.7	–	22.8	236	11	72	3.5	150	27	106	Active	1.1	Active	38	–	–	Activity at 0.5 h [21]: 62%
Cc1cc(C)c(-c2cc(NC(=O)CSCC(=O)Nc3ccc4ccccc4c3)n(-c3ccccc3)n2)cc1C	8.4	4.2	–	1060	1.6	–	22.2	303	4.1	70	11	–	40	46	Active	0.9	Active	14	141	70	–
Cc1cc(C)c(-c2cc(NC(=O)CSCC(=O)Nc3ccc4ncsc4c3)n(-c3ccccc3)n2)cc1C	20	34	–	2118	1.9	Active	25.6	731	3.7	–	27	355	59	372	Active	1.2	Active	12	–	–	Activity at 0.5 h [22]: 123%; Activity at 0.5 h [23]: 84%
